Active and inactive are the calls of the source. No cut-off for these calls is given here.
How the values were obtained:
[1] = system: Rattus norvegicus; experiment: Antihyperlipidemic activity in triton WR-1339-induced Charles-Foster rat assessed as decrease in plasma total cholesterol level at 100 mg/kg, po after 18 hrs relative to control; assay type: functional; set-up: scale not given: the % may be the effect or the level left
Summary of the method: (§1)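 Male adult Charles Foster rats (200–225 g), six per group; hyperlipidemia induced by triton WR-1339 400 mg/kg i.p.; test agent macerated with 0.2% w/v gum acacia in water and given orally at the same time, with diet withdrawn; vehicle to controls. After 18 h, plasma was obtained by centrifugation at 2500 g, 4 °C, 10 min and diluted 1:3 in saline. Mean ± SD; Student's t-test.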

[2] = system: Rattus norvegicus; experiment: Antihyperlipidemic activity in triton WR-1339-induced Charles-Foster rat assessed as decrease in plasma triglyceride level at 100 mg/kg, po after 18 hrs relative to control; assay type: functional; set-up: scale not given: the % may be the effect or the level left; summary of the method: as §1
[3] = system: Rattus norvegicus; experiment: Antihyperlipidemic activity in triton WR-1339-induced Charles-Foster rat assessed as increase in post heparin lipolytic activity at 100 mg/kg, po after 18 hrs by spectrophotometric analysis relative to control; assay type: functional
Summary of the method: (§2)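 Triton WR-1339 400 mg/kg i.p. in male Charles Foster rats (six per group), with test agent in 0.2% gum acacia given orally at the same time. Post-heparin plasma lipolytic activity read after 18 h as nmol free fatty acids formed/h/ml plasma; percent change; mean ± SD; t-test.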

[4] = system: Rattus norvegicus; experiment: Antihyperlipidemic activity in triton WR-1339-induced Charles-Foster rat assessed as decrease in plasma phospholipid level at 100 mg/kg, po after 18 hrs relative to control; assay type: functional; set-up: scale not given: the % may be the effect or the level left; summary of the method: as §1
[5] = system: Rattus norvegicus; experiment: Antihyperlipidemic activity in triton WR-1339-induced Charles-Foster rat assessed as increase in post heparin lipolytic activity at 200 mg/kg, po after 18 hrs by spectrophotometric analysis relative to control; assay type: functional; summary of the method: as §2
[6] = system: Rattus norvegicus; experiment: Antihyperlipidemic activity in triton WR-1339-induced Charles-Foster rat assessed as decrease in plasma phospholipid level at 50 mg/kg, po after 18 hrs relative to control; assay type: functional; set-up: scale not given: the % may be the effect or the level left; summary of the method: as §1
[7] = system: Rattus norvegicus; experiment: Antihyperlipidemic activity in triton WR-1339-induced Charles-Foster rat assessed as decrease in plasma LDL level at 100 mg/kg, po after 18 hrs; assay type: functional, organism-based; set-up: dose 100 mg/kg; summary of the method: as §1
[8] = system: Rattus norvegicus; experiment: Antihyperlipidemic activity in triton WR-1339-induced Charles-Foster rat assessed as decrease in plasma triglyceride level at 200 mg/kg, po after 18 hrs relative to control; assay type: functional; set-up: scale not given: the % may be the effect or the level left; summary of the method: as §1
[9] = system: Rattus norvegicus; experiment: Antihyperlipidemic activity in triton WR-1339-induced Charles-Foster rat assessed as decrease in plasma total cholesterol level at 50 mg/kg, po after 18 hrs relative to control; assay type: functional; set-up: scale not given: the % may be the effect or the level left; summary of the method: as §1
[10] = system: Rattus norvegicus; experiment: Antihyperlipidemic activity in triton WR-1339-induced Charles-Foster rat assessed as decrease in plasma total cholesterol level at 200 mg/kg, po after 18 hrs relative to control; assay type: functional; set-up: scale not given: the % may be the effect or the level left; summary of the method: as §1
[11] = system: Rattus norvegicus; experiment: Antihyperlipidemic activity in triton WR-1339-induced Charles-Foster rat assessed as decrease in plasma VLDL level at 100 mg/kg, po after 18 hrs; assay type: functional, organism-based; set-up: dose 100 mg/kg; summary of the method: as §1
[12] = system: Rattus norvegicus; experiment: Antihyperlipidemic activity in triton WR-1339-induced Charles-Foster rat assessed as increase in liver lipoprotein lipase activity at 100 mg/kg, po after 18 hrs; assay type: functional, organism-based; set-up: dose 100 mg/kg
[13] = system: Rattus norvegicus; experiment: Antihyperlipidemic activity in triton WR-1339-induced Charles-Foster rat assessed as decrease in plasma phospholipid level at 200 mg/kg, po after 18 hrs relative to control; assay type: functional; set-up: scale not given: the % may be the effect or the level left; summary of the method: as §1
[14] = system: Rattus norvegicus; experiment: Antihyperlipidemic activity in triton WR-1339-induced Charles-Foster rat assessed as increase in post heparin lipolytic activity at 50 mg/kg, po after 18 hrs by spectrophotometric analysis relative to control; assay type: functional; summary of the method: as §2
[15] = system: Rattus norvegicus; experiment: Antihyperlipidemic activity in triton WR-1339-induced Charles-Foster rat assessed as decrease in plasma triglyceride level at 50 mg/kg, po after 18 hrs relative to control; assay type: functional; set-up: scale not given: the % may be the effect or the level left; summary of the method: as §1
[16] = system: Rattus norvegicus; experiment: Antihyperlipidemic activity in triton WR-1339-induced Charles-Foster rat assessed as increase in plasma HDL level at 100 mg/kg, po after 18 hrs; assay type: functional, organism-based; set-up: dose 100 mg/kg; summary of the method: as §1

Row | Structure (SMILES) | Activity [1] [%] | Activity [2] [%] | Activity [3] [%] | Activity [4] [%] | also measured
1 | CC(C)c1cc(/C=C/C(=O)c2ccc(OCC(=O)O)cc2)cc2cc(C(=O)O)c(=O)oc12 | 9 | 8 | 3 | 7 | 
2 | CCOC(=O)CCCOc1ccc(C(=O)/C=C/c2cc(C)c3oc(=O)c(C(=O)OCC)cc3c2)cc1 | 19 | 16 | 12 | 17 | 
3 | Cc1cc(/C=C/C(=O)c2ccc(OC(C)C(=O)O)cc2)cc2cc(C(=O)O)c(=O)oc12 (stereo unspecified) | 26 | 25 | 17 | 24 | Activity [5]: 17%; Activity [6]: 15%; Activity [7]: Active; Activity [8]: 26%; Activity [9]: 16%; Activity [10]: 27%; Activity [11]: Active; Activity [12]: Active; Activity [13]: 24%; Activity [14]: 12%; Activity [15]: 14%; Activity [16]: Active
4 | CCC(C)c1cc(/C=C/C(=O)c2ccc(OC(C)(C)C(=O)O)cc2)cc2cc(C(=O)O)c(=O)oc12 (stereo unspecified) | 8 | 9 | 4 | 8 | 
5 | CCC(C)c1cc(/C=C/C(=O)c2ccc(OCC(=O)O)cc2)cc2cc(C(=O)O)c(=O)oc12 (stereo unspecified) | 8 | 9 | 3 | 9 | 
6 | CCOC(=O)c1cc2cc(/C=C/C(=O)c3ccc(OC(C)C(=O)OCC)cc3)cc(C(C)CC)c2oc1=O (stereo unspecified) | 10 | 9 | 5 | 9 | 
7 | CCOC(=O)c1cc2cc(/C=C/C(=O)c3ccc(OC(C)C(=O)OCC)cc3)cc(C)c2oc1=O (stereo unspecified) | 10 | 11 | 6 | 12 | 
8 | CCOC(=O)CCCOc1ccc(C(=O)/C=C/c2cc(C(C)CC)c3oc(=O)c(C(=O)OCC)cc3c2)cc1 (stereo unspecified) | 13 | 12 | 7 | 12 | 
9 | CCOC(=O)COc1ccc(C(=O)/C=C/c2cc(C(C)(C)C)c3oc(=O)c(C(=O)OCC)cc3c2)cc1 | 13 | 11 | 5 | 11 | 
10 | CCOC(=O)C(C)Oc1ccc(C(=O)/C=C/c2cc(C=O)c(O)c(C(C)CC)c2)cc1 (stereo unspecified) | 13 | 11 | 5 | 11 | 
11 | CCOC(=O)C(C)Oc1ccc(C(=O)/C=C/c2cc(C)c(O)c(C=O)c2)cc1 (stereo unspecified) | 12 | 11 | 6 | 13 | 
12 | Cc1ccc(C)c(OCCCC(C)(C)C(=O)O)c1 [GEMFIBROZIL] | 32 | 33 | 19 | 30 | 
13 | CCOC(=O)CCCOc1ccc(C(=O)/C=C/c2cc(C(C)(C)C)c3oc(=O)c(C(=O)OCC)cc3c2)cc1 | 12 | 11 | 5 | 11 | 
14 | CCOC(=O)COc1ccc(C(=O)/C=C/c2cc(C(C)C)c3oc(=O)c(C(=O)OCC)cc3c2)cc1 | 21 | 22 | 15 | 20 | 
15 | CCOC(=O)c1cc2cc(/C=C/C(=O)c3ccc(OC(C)(C)C(=O)OCC)cc3)cc(C(C)CC)c2oc1=O (stereo unspecified) | 22 | 23 | 15 | 23 | Activity [5]: 15%; Activity [6]: 16%; Activity [8]: 25%; Activity [9]: 18%; Activity [10]: 23%; Activity [13]: 24%; Activity [14]: 13%; Activity [15]: 16%
16 | CCOC(=O)COc1ccc(C(=O)/C=C/c2cc(C)c3oc(=O)c(C(=O)OCC)cc3c2)cc1 | 6 | 8 | 2 | 8 | 
17 | CCOC(=O)COc1ccc(C(=O)/C=C/c2cc(C(C)CC)c3oc(=O)c(C(=O)OCC)cc3c2)cc1 (stereo unspecified) | 11 | 11 | 8 | 12 | 
18 | CCOC(=O)c1cc2cc(/C=C/C(=O)c3ccc(OC(CC)C(=O)OCC)cc3)cc(C)c2oc1=O (stereo unspecified) | 14 | 14 | 10 | 15 | 
19 | CCOC(=O)c1cc2cc(/C=C/C(=O)c3ccc(OC(C)(C)C(=O)OCC)cc3)cc(C)c2oc1=O | 10 | 8 | 5 | 10 | 

Reference: ChEMBL document CHEMBL2390870, “Coumarin chalcone fibrates: a new structural class of lipid lowering agents” (2013)
